Results from ChEMBL document CHEMBL1154609, “Synthesis and antibacterial activity of isothiazolyl oxazolidinones and analogous 3(2H)-isothiazolones” (Eur J Med Chem, 2010).
Converted amounts (≈) assume the structure as drawn.

What was measured:
[1] = test system: Staphylococcus aureus; assay: Antibacterial activity against Staphylococcus aureus ATCC 29737 after 18 hrs by agar dilution method; assay type: functional; conditions: ATCC 29737, 18 h
In short: (§1)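 Agar dilution on Mueller Hinton agar; inoculum about 10^6 CFU/mL applied to plates with twofold serial dilutions of compound in distilled water, 0.01 to 100 μg/mL; 37 °C, 18 h. DMSO-supplemented medium at matching dilution run as solvent control. MIC = lowest concentration giving no visible growth on the plate.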

[2] = test system: Staphylococcus epidermidis; assay: Antibacterial activity against Staphylococcus epidermidis ATCC 12229 after 18 hrs by agar dilution method; assay type: functional; conditions: ATCC 12229, 18 h; in short: as §1
[3] = test system: Escherichia coli; assay: Antibacterial activity against Escherichia coli ATCC 8739 after 18 hrs by agar dilution method; assay type: functional; conditions: ATCC 8739, 18 h; in short: as §1
[4] = test system: Salmonella typhimurium; assay: Antibacterial activity against Salmonella Typhimurium ATCC 1639 after 18 hrs by agar dilution method; assay type: functional, Salmonella enterica subsp. enterica serovar Typhimurium; conditions: Salmonella enterica, ATCC 1639, 18 h; in short: as §1
[5] = test system: Pseudomonas aeruginosa; assay: Antibacterial activity against Pseudomonas aeruginosa ATCC 9027 after 18 hrs by agar dilution method; conditions: ATCC 9027, 18 h
[6] = test system: Staphylococcus aureus; assay: Antibacterial activity against methicillin-resistant Staphylococcus aureus isolate 2 after 18 hrs by agar dilution method; assay type: functional; conditions: isolate 2, 18 h
In short: (§2)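 Agar dilution on Mueller Hinton agar. Inoculum about 10^6 CFU/mL applied to plates holding two-fold serial dilutions of compound in distilled water, 0.01 to 100 μg/mL. Incubated 37 °C for 18 h. DMSO solvent control included. MIC taken as the lowest concentration giving no visible growth on the plate.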

[7] = test system: Staphylococcus aureus; assay: Antibacterial activity against methicillin-resistant Staphylococcus aureus isolate 1 after 18 hrs by agar dilution method; assay type: functional; conditions: isolate 1, 18 h; in short: as §2
[8] = Cytotoxicity against mouse NIH/3T3 cells after 24 hrs by MTT assay; assay type: cell-based; conditions: NIH3T3, 24 h
In short: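 NIH/3T3 normal mouse fibroblasts exposed to compounds for 24 h; viability read by MTT colorimetric assay.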

MIC [1] [µg/mL]	MIC [2] [µg/mL]	MIC [3] [µg/mL]	MIC [4] [µg/mL]	MIC [5] [µg/mL]	Compound	MIC [6] [µg/mL]	MIC [7] [µg/mL]	IC50 [8] [µg/mL]
12.5 (≈ 57 µM)	12.5 (≈ 57 µM)	12.5 (≈ 57 µM)	12.5 (≈ 57 µM)	12.5 (≈ 57 µM)	CC(=O)c1ccc(-n2sccc2=O)cc1			
25 (≈ 102 µM)	0.25 (≈ 1.02 µM)	25 (≈ 102 µM)	25 (≈ 102 µM)	25 (≈ 102 µM)	O=c1ccsn1-c1ccc(C(F)(F)F)cc1			
50 (≈ 163 µM)	50 (≈ 163 µM)	100 (≈ 326 µM)	100 (≈ 326 µM)	100 (≈ 326 µM)	COc1ccc(N2CC(Cn3sccc3=O)OC2=O)cc1 (centres undefined)			
10 (≈ 48.2 µM)	3 (≈ 14.5 µM)	25 (≈ 121 µM)	12.5 (≈ 60.3 µM)	25 (≈ 121 µM)	COc1ccc(-n2sccc2=O)cc1			
12.5 (≈ 49.3 µM)	12.5 (≈ 49.3 µM)	12.5 (≈ 49.3 µM)	25 (≈ 98.5 µM)	12.5 (≈ 49.3 µM)	CC(=O)c1ccc(-n2sc(Cl)cc2=O)cc1			
10 (≈ 47.2 µM)	12.5 (≈ 59.1 µM)	25 (≈ 118 µM)	25 (≈ 118 µM)	25 (≈ 118 µM)	O=c1ccsn1-c1cccc(Cl)c1			

The remaining lines, values behind:

Compound	MIC [1] [µg/mL]	MIC [2] [µg/mL]	MIC [3] [µg/mL]	MIC [4] [µg/mL]	MIC [5] [µg/mL]	MIC [6] [µg/mL]	MIC [7] [µg/mL]	IC50 [8] [µg/mL]
O=C1OC(Cn2sccc2=O)CN1c1ccc(N2CCOCC2)c(F)c1 (centres undefined)	6 (≈ 15.8 µM)	12.5 (≈ 32.9 µM)	25 (≈ 65.9 µM)	12.5 (≈ 32.9 µM)	12.5 (≈ 32.9 µM)			
O=c1cc(Cl)sn1-c1ccc(F)cc1	3 (≈ 13.1 µM)	3 (≈ 13.1 µM)	6 (≈ 26.1 µM)	6 (≈ 26.1 µM)	12.5 (≈ 54.4 µM)			
O=C1OC(Cn2sccc2=O)CN1c1ccccc1 (centres undefined)	0.75 (≈ 2.71 µM)	0.75 (≈ 2.71 µM)	0.01 (≈ 0.0362 µM)	0.01 (≈ 0.0362 µM)	0.01 (≈ 0.0362 µM)	10 (≈ 36.2 µM)	6 (≈ 21.7 µM)	162 (≈ 586 µM)
O=C1OC(Cn2sccc2=O)CN1c1ccc(F)cc1 (centres undefined)	0.75 (≈ 2.55 µM)	1.5 (≈ 5.1 µM)	0.75 (≈ 2.55 µM)	0.75 (≈ 2.55 µM)	0.75 (≈ 2.55 µM)	12.5 (≈ 42.5 µM)	10 (≈ 34 µM)	174 (≈ 591 µM)
COc1ccc(-n2sc(Cl)cc2=O)cc1	1.5 (≈ 6.21 µM)	0.25 (≈ 1.03 µM)	1.5 (≈ 6.21 µM)	1.5 (≈ 6.21 µM)	0.01 (≈ 0.0414 µM)			
O=C1OC(Cn2sccc2=O)CN1c1ccc(Cl)cc1 (centres undefined)	1.5 (≈ 4.83 µM)	1.5 (≈ 4.83 µM)	12.5 (≈ 40.2 µM)	12.5 (≈ 40.2 µM)	25 (≈ 80.4 µM)	12.5 (≈ 40.2 µM)	12.5 (≈ 40.2 µM)	194 (≈ 624 µM)
Cc1ccc(-n2sc(Cl)cc2=O)cc1	5 (≈ 22.2 µM)	0.5 (≈ 2.22 µM)	5 (≈ 22.2 µM)	5 (≈ 22.2 µM)	0.01 (≈ 0.0443 µM)			
Cc1ccc(N2CC(Cn3sccc3=O)OC2=O)cc1 (centres undefined)	25 (≈ 86.1 µM)	25 (≈ 86.1 µM)	25 (≈ 86.1 µM)	25 (≈ 86.1 µM)	25 (≈ 86.1 µM)			
O=c1ccsn1Cc1ccccc1	12.5 (≈ 65.4 µM)	6 (≈ 31.4 µM)	12.5 (≈ 65.4 µM)	12.5 (≈ 65.4 µM)	12.5 (≈ 65.4 µM)			
O=c1cc(Cl)sn1Cc1ccccc1	0.5 (≈ 2.22 µM)	0.5 (≈ 2.22 µM)	0.5 (≈ 2.22 µM)	12.5 (≈ 55.4 µM)	25 (≈ 111 µM)			
O=c1cc(Cl)sn1-c1cccc(Cl)c1	6 (≈ 24.4 µM)	10 (≈ 40.6 µM)	12.5 (≈ 50.8 µM)	12.5 (≈ 50.8 µM)	12.5 (≈ 50.8 µM)			
